Screens deposited in PubChem BioAssay by The Scripps Research Institute Molecular Screening Center.
Rows were chosen to be rich in hits. Some 1.8% of all compounds tested hit in one or more screens of this group.
NPY Y1 blocker – antagonists of human neuropeptide Y receptor Y1 | HEK293-CNG Y1 cells, membrane potential fluorescence; NPY at EC95, then isoproterenol | inhibition, % at 3.6 µM | 1% of 200,000 active | AID 1040;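 active means inhibition above the campaign mean inhibition of all tested compounds plus 3 SD, cut at about 20% in these data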;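 further: 0% = DMSO wells given NPY plus isoproterenol and 100% = isoproterenol alone without NPY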
Target sequence (P25929 whole entry, looked up): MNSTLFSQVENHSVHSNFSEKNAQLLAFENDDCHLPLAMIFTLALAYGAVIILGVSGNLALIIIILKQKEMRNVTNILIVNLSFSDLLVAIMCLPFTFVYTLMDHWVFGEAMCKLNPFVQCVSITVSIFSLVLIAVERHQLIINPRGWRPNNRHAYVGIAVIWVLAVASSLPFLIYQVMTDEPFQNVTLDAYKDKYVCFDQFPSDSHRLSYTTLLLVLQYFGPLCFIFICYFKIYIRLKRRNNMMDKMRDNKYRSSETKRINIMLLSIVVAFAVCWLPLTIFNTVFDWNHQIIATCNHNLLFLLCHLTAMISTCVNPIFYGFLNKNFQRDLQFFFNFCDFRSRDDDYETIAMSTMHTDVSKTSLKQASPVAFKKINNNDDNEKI
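Material: HEK293 Y1/CNG channel cell line; also added: NPY (25 nM), isoproterenol (1 µM), Ro 20-1724 (25 µM); doses: one concentration, 3.6 µM, in 0.4% DMSO; schedule: compound incubation 1 h at room temperature, readout 45 min post-stimulation; technique: membrane potential fluorescence; measure: fluorescence ratio normalized to % inhibition between controls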
NPY-Y2 PAM-ag – potentiators or agonists of human neuropeptide Y receptor Y2. P49146. cells expressing NPY-Y2, potentiator/agonist read-out. activation, % at 3.6 µM. 0.45% of 220,000 active. AID 1359; in the data active means activation above about 27%;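 further: cells stimulated with NPY near EC25 plus isoproterenol at EC100; 0% = vehicle plus submaximal agonist and 100% = vehicle plus saturating agonist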
Target sequence (P49146 whole entry, looked up): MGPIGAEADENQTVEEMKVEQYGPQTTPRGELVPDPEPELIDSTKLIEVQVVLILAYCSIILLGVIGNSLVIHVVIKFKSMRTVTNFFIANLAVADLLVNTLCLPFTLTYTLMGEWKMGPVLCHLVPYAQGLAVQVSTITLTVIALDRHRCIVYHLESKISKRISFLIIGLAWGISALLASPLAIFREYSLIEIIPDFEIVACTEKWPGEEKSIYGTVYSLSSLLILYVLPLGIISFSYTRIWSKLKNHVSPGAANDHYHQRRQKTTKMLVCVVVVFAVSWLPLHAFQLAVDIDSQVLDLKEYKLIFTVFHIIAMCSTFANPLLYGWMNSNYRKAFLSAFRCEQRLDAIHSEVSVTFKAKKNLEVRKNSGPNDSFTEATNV
NPY-Y1 PAM-ag – potentiators or agonists of human neuropeptide Y receptor Y1; activation, % at 3.6 µM; AID 1304; NPY-Y1 expressing cells, potentiator/agonist activation; P25929; 0.37% of 220,000 active; in the data active means activation above about 33%, passing the limit was not always enough;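 further: cells stimulated with NPY at EC10 then isoproterenol at EC100; 0% = low agonist plus stimulus and 100% = saturating agonist plus stimulus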
NPY Y2 blocker – blocks the human neuropeptide Y Y2 receptor; P49146; inhibition, % at 2.7 µM; 0.99% of 140,000 active; NPY-Y2 expressing cells, antagonist mode; in the data active means inhibition above about 17%;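 further: 0% = vehicle with agonist challenge and 100% = reference antagonist with challenge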
NPY-Y1 pot conf – human NPY-Y1 potentiation or agonism, confirmation; cell-based NPY-Y1 potentiator/agonist assay; shares compounds with NPY-Y1 PAM-ag; activation, % at 3.6 µM; 20% of 280 active; in the data active means activation above about 45%;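 further: cells challenged with NPY at its EC10 plus isoproterenol stimulus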
NPY-Y2 counter – potentiates or activates NPY-Y2, counter-screen for NPY-Y1 hits. 20% of 280 active. HEK293-CNG cells, membrane-potential fluorescence (FLIPR), 1536-well. activation, % at 3.6 µM. shares compounds with NPY-Y1 PAM-ag; in the data active means activation above about 33%
NPY-Y1 ag – human NPY-Y1 agonism as potentiator counter-screen | shares compounds with NPY-Y1 PAM-ag | HEK293 Y1-CNGC, membrane potential fluorescence, agonist mode | activation, % at 3.6 µM | 50% of 280 active | AID 1697;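 active means percent activation above the mean of DMSO-only control wells plus 3 SD of those wells, cut at about 18% in these data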;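 further: cells challenged with isoproterenol plus Ro 20-1724 with no NPY in test wells; Y1 agonism lowers isoproterenol-driven cAMP and reduces probe fluorescence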
NPY-Y2 ag – human NPY-Y2 agonism as NPY-Y1 counter-screen | shares compounds with NPY-Y1 PAM-ag | HEK293 Y2-CNGC, membrane potential fluorescence, agonist mode | activation, % at 3.6 µM | 67% of 280 active | AID 1698;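 active means activation above the solvent-only control wells' mean plus 3 SD, cut at about 11% in these data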;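 further: 0% = DMSO with isoproterenol and 100% = 40 nM NPY maximal response; agonism lowers cAMP so well fluorescence drops in active wells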
CNGC counter – blocks cyclic nucleotide gated channel in NPY-Y1 counter-screen; inhibition, % at 3.6 µM; 42% of 280 active; HEK293-CNG parental, isoproterenol cAMP, membrane potential fluorescence; shares compounds with NPY-Y1 PAM-ag;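 active means inhibition above the mean of stimulated solvent-only control wells plus 3 SD, cut at about 22% in these data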;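 further: 0% = isoproterenol-stimulated DMSO wells and 100% = unstimulated DMSO wells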
* = called active by the depositor; . = no result given.

SMILES | NPY Y1 blocker | NPY-Y2 PAM-ag | NPY-Y1 PAM-ag | NPY Y2 blocker | NPY-Y1 pot conf | NPY-Y2 counter | NPY-Y1 ag | NPY-Y2 ag | CNGC counter
CC(C)CNS(=O)(=O)c1ccc(CCC(=O)N2CCC(C(N)=O)CC2)cc1 | -2.3 | -0.1 | 3.2 | . | . | . | . | . | .
CCC(CC)c1nn2c(N)c(/C=C3\C=Nc4ccccc43)c(=O)nc2s1 | . | 12.1 | 72.8* | . | 94.9* | 81.7* | 97.5* | 84.8* | 46.0*
Brc1ccc(C=Nc2ccc(Nc3ccccc3)cc2)s1 | -0.3 | 16.4 | 40.4* | 2.2 | 1.9 | 2.2 | 8.8 | 16.8* | 7.7
O=C(c1ccc(=O)[nH]c1)N(Cc1cccs1)C1(C(=O)NC2CCCC2)CCCCC1 | 4.9 | 7.8 | 5.7 | 0.5 | . | . | . | . | .
CC(C)Cn1c(N)c(C(=O)COC(=O)c2cnc(Cl)c(Cl)c2)c(=O)n(C)c1=O | -3.3 | 24.5 | 41.6* | . | 38.0 | 41.8* | 33.3* | 24.0* | 15.9
Nc1nc(Cl)cc(N2CCC(c3cc(-c4ccc(Cl)cc4)n[nH]3)CC2)n1 | -5.1 | 32.7 | 55.1* | -2.1 | 14.8 | 14.6 | 1.0 | 15.2* | 6.5
Cc1ccc(NC(=O)CCNS(=O)(=O)c2cc(Br)cnc2N)c(Cl)c1 | 0.3 | -14.4 | -11.7 | 2.3 | . | . | . | . | .
COc1ccc(NC(=O)c2cc3ccc4c5ccccc5[nH]c4c3cc2O)cc1 | . | 21.2 | 18.0 | . | . | . | . | . | .
O=[N+]([O-])c1cc(S(=O)(=O)N2CCCCCC2)ccc1Cl | -2.0 | 30.6 | 41.5* | . | 15.8 | 22.1 | 16.4 | 22.1* | 55.9*
CCOc1ccc(Nc2nc(Nc3ccc(O)cc3)nc(C)c2[N+](=O)[O-])cc1 | -9.2 | 24.7 | 40.2* | . | 26.7 | 22.5 | 5.3 | 15.5* | 20.2
COc1ccc(OC)c2sc(NC(=O)c3ccc(S(=O)(=O)N(C)C)cc3)nc12 | -2.6 | -3.0 | 34.2* | -3.9 | 19.5 | 4.9 | 11.9 | 17.9* | 16.8
CCC(C)(C)NC(=O)C(c1cccn1C)N(C(=O)Cn1nnc2ccccc21)c1ccccc1OC (configuration not stated) | 1.7 | 4.1 | -11.6 | 4.6 | . | . | . | . | .
Cc1onc(COc2ccccc2O)c1Br | -2.7 | -0.2 | 7.4 | -2.7 | . | . | . | . | .
COc1ccc(N(C)S(=O)(=O)c2cccc(C(=O)Nc3nnc(C4CC4)s3)c2)cc1 | -3.0 | 6.1 | 37.7* | . | 43.7 | 29.6 | 41.1* | 20.2* | 40.2*
CC(C)(C)OC(=O)NCCCCCNC(=O)c1[nH]cnc1C(=O)N[C@@H](Cc1ccccc1)C(=O)OCc1ccccc1 | -7.1 | 29.9 | 57.7* | . | 47.2* | 22.4 | 31.8* | 18.6* | 27.8*
CC(C)CCN1CCN(Cc2cccc3nonc23)CC1CCO (configuration not stated) | 9.7 | 4.4 | 5.0 | . | . | . | . | . | .
CN(C)CCNC(=O)c1ccc(Sc2ccc(Br)cc2)c([N+](=O)[O-])c1 | -5.3 | 13.5 | 39.2* | . | 42.6 | 33.2* | 25.9* | 39.6* | 29.9*
CCCCCC(=O)Nc1nc(C)c(-c2csc(Nc3ccc(Cl)cc3)n2)s1 | 8.5 | 10.2 | -9.2 | 3.7 | . | . | . | . | .
Cc1noc(C)c1C(=O)N1CCCC1 | 8.1 | -0.8 | -3.0 | 0.9 | . | . | . | . | .
N#C/C(=C(/O)c1cc2ccccc2o1)c1nc2ccccc2s1 | . | 9.6 | 49.1* | . | -2.2 | 5.9 | 2.3 | 10.5* | 13.8
Cc1ccccc1NCC(=O)N/N=C/c1c[nH]c2ccccc12 | -10.1 | 15.3 | 46.2* | . | 28.6 | 24.5 | 26.5* | 17.8* | 28.8*
COc1ccc(-n2cnc3c(cnn3CCC#N)c2=N)cc1 | 1.3 | 4.1 | 2.2 | -0.3 | . | . | . | . | .
Cc1ccc(-c2[nH]c3ccccc3c2SCCNC(=O)c2ccc(S(=O)(=O)N3CCOCC3)cc2)cc1 | -5.4 | 21.7 | 47.6* | 0.8 | 21.6 | 12.4 | 11.8 | 11.0* | 10.4
CCOc1ccc(-c2nnc3n2N=C(c2ccc(OC)cc2)CS3)cc1 | -0.3 | -20.1 | -6.2 | 4.4 | . | . | . | . | .
Cc1ccc2cc(CCNC(=O)c3ccc(Br)o3)c(=O)[nH]c2c1 | -1.5 | -3.8 | -8.0 | -0.5 | . | . | . | . | .
SMILES | NPY Y1 blocker | NPY-Y2 PAM-ag | NPY-Y1 PAM-ag | NPY Y2 blocker | NPY-Y1 pot conf | NPY-Y2 counter | NPY-Y1 ag | NPY-Y2 ag | CNGC counter
[O-]/C(=C(\C(=S)Nc1ccc(SC(F)F)cc1)[n+]1ccccc1)c1cc(Cl)ccc1Cl | -11.7 | 26.4 | 47.0* | . | 61.5* | 34.9* | 38.5* | 25.0* | 48.8*
CCCc1nn2c(N)c(/C=C3\C=Nc4ccccc43)c(=O)nc2s1 | -0.9 | 11.2 | 10.9 | 4.6 | . | . | . | . | .
Cc1cc(C)c(NC(=O)c2ccc(CN3CCc4ccccc4C3)cc2)c(C)c1 | 0.6 | 6.7 | 56.7* | 7.8 | -14.8 | -8.8 | 6.2 | -2.1 | -14.3
CN(CCc1nc2ccc(Cl)cc2[nH]1)Cc1nc(CC2CC2)no1 | 0.7 | 2.0 | -0.9 | . | . | . | . | . | .
CCC(C)COC(=O)C(C#N)c1nc2ccccc2nc1N1CCCCC1 (configuration not stated) | 7.6 | -1.5 | -1.7 | -0.1 | . | . | . | . | .
O=C1c2ccccc2C(=O)c2c([N+](=O)[O-])ccc(O)c21 | . | -1.1 | 52.3* | . | 41.2 | 42.8* | 29.3* | 33.3* | 36.1*
Cc1c(O)ccc2c(O)c(NC(=O)c3ccc4c(c3)CCC(C)(C)O4)c(=O)oc12 | . | 13.4 | 3.6 | . | . | . | . | . | .
CC(=O)Nc1ccc(S(=O)(=O)NCCC(=O)NCCc2ccc(F)cc2)cc1 | 5.6 | 15.3 | 61.9* | -0.9 | 10.5 | 1.5 | -4.7 | 9.6 | 0.4
COc1ccc2c(c1)c(/C=N/Nc1nc3ccccc3[nH]1)c(C)n2C | . | 28.7 | 42.3* | . | 60.5* | 46.8* | 42.2* | 49.8* | 35.8*
CCN1C(=O)/C(=C/C=C2\N(CC)c3cc(S(=O)(=O)N(C)C)ccc3N2c2ccccc2)SC1=S | . | 18.3 | 50.4* | . | 56.8* | 51.7* | 50.9* | 62.5* | 39.2*
N#C/C(=C(/O)c1ccco1)c1nc2ccccc2s1 | -7.8 | 18.8 | 19.5 | -1.7 | . | . | . | . | .
CC(C)c1ccc2c(c1)CCC1C(C)(CN)CCCC21C (configuration not stated) | . | 32.8 | 46.6* | . | 47.6* | 42.5* | 33.9* | 40.3* | 21.6
CCCn1c(NCc2cc(OC)ccc2OC)nc2ccccc21 | 12.8 | -16.9 | -26.2 | 11.4 | . | . | . | . | .
